Assay outcomes from PubChem.
HKDC1 inh: HKDC1 hexokinase inhibitors, primary screen, biochemical, fluorescence, uHTS; Q2TB90; recombinant HKDC1, G6PDH/diaphorase resazurin coupled fluorescence; inhibition, % at 20 µM; 340,000 compounds, 0.16% hits;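 active = inhibition above about 35% when tested at 20 µM, limit read from the data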;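 also: plate controls were DMSO wells with enzyme for no effect and DMSO wells lacking enzyme for full effect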
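Test system: recombinant HKDC1 (HK5) hexokinase enzyme, produced in-house / Doses: 20 µM test compound, 1% DMSO / Timing: 90 min, room temperature / Detection: G6PDH/diaphorase-coupled fluorescence, 1 mM NADP, 100 µM resazurin, 525/613 nm / Control set: DMSO wells with and without enzyme mix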
SUMO HTRF inh: inhibitors of in vitro SUMOylation cascade, primary screen, biochemical, HTRF, uHTS; 290,000 compounds, 0.36% hits; HTRF SUMOylation assay, SAE1/SAE2 + UBC9; inhibition, % at 35 µM; SUMO-conjugating enzyme UBC9 (Homo sapiens), P63279; in the data active = inhibition above about 50%, passing the limit was not always enough
Target sequence (P63279 whole entry, looked up): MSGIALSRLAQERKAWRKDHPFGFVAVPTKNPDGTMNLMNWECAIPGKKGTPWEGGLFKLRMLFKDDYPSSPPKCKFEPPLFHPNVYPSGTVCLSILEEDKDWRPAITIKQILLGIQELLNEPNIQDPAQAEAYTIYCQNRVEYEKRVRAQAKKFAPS
Apaf-1 inh: inhibitors of human Apaf-1 apoptosome, primary screen, biochemical, DEVD-Rh110 fluorescence, uHTS; Apoptotic protease-activating factor 1 (Homo sapiens), O14727; AID 489030, 2010; inhibition, % at 20 µM; 330,000 compounds, 0.71% hits; reconstituted apoptosome caspase-3 activity; active = inhibition of at least 40% at 20 µM;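 also: plate controls were DMSO wells for no effect and DEVD-CHO caspase inhibitor wells for full effect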
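Assay system – apoptosome proteins · Medium – Hepes buffer, pH 7.5 · Also added – cytochrome c with DEVD-Rh110 · Timing – 30 min compound preincubation, 50 min activation, room temperature · Detection – Rh110 fluorescence, excitation 480 nm, emission 540 nm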
DTT redox prof: compounds producing H2O2 with reducing agent – biochemical, NIH compound library profiling, artefact control for MLSCN library redox annotation, primary screen | activation, % at 10 µM | DTT-dependent redox cycling H2O2, phenol red/HRP absorbance; 100% = 100 µM peroxide control, 0% = buffer | 200,000 compounds, 0.03% hits;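 active = activation of at least 50% relative to the plate's high and low controls in the primary single-dose screen; inactive = activation below 50%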;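 also: compound incubated with DTT at 0.8 mM final as the reducing agent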
GSTO1 inh: inhibitors of recombinant GSTO1, primary screen, counter-screen for RBBP9 inhibitor project, biochemical, fluorescence polarization; 300,000 compounds, 1.1% hits; activity-based probe fluorescence polarization; inhibition, % at 5.96 µM; Glutathione S-transferase omega-1 (Homo sapiens), P78417;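 active = inhibition above the campaign mean inhibition plus 3 SD, cut at about 35% in these data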;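 also: 0% = GSTO1-1 with DMSO and 100% = wells lacking GSTO1-1 enzyme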
Target sequence (P78417 whole entry, looked up): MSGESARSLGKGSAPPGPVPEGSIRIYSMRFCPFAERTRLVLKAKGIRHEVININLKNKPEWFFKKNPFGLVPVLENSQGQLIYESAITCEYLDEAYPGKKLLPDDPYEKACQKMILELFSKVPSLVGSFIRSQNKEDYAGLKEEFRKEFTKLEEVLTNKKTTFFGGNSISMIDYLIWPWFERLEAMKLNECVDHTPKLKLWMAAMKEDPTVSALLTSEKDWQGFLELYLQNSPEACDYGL
The depositor's hits bear a star; nt = no result given. In the library only some 1.4% were active in any assay of this set; here they are far more common.

SMILES | HKDC1 inh | SUMO HTRF inh | Apaf-1 inh | DTT redox prof | GSTO1 inh
COc1ccccc1CNC(=O)[C@H](Cc1c[nH]c2ccccc12)NC(=O)[C@@H]1Cc2ccccc2CN1 | -5 | -8 | 20 | nt | 14
COC(=O)C1=C(C)N(CCCC(=O)O)C(=O)NC1c1cc2c(cc1[N+](=O)[O-])OCO2 (configuration not stated) | 4 | 34 | 1 | 0 | -14
CCCCCCc1cc2cc(-c3nnc(-c4ccccc4O)o3)c(=O)oc2cc1O | -1 | 29 | -140 | 1 | 2
COc1[nH]c(/N=C/c2ccccc2)c(C#N)c1C#N | 14 | 17 | 8 | 4 | 35*
Cc1ccc2c(c1C)NC(C(=O)O)C1CC=CC21 (configuration not stated) | 38* | 58* | 26 | nt | 51*
CN(C)Cc1nc2ccccc2c(=O)n1Cc1nc(-c2cc3ccccc3o2)cs1 | 5 | 8 | 32 | 1 | -5
O=C(N/N=C/c1cc(Cl)cc(Cl)c1O)c1ccncc1 | -34 | 58* | 1 | nt | -5
Cc1cc(C(=O)NCc2ccccc2F)c2ccccc2n1 | 1 | 13 | -5 | nt | -5
CC(C)N(C(=O)Nc1ccc2nccnc2c1)C(C)C | 8 | 94* | 35 | -1 | 11
O=C(OCn1ncc(Br)c(Br)c1=O)c1ccccc1Cl | 29 | -96 | 7 | 0 | 37*
O=C1Nc2ccc(S(=O)(=O)NCc3ccccn3)c3cccc1c23 | 7 | 47 | -2 | 0 | nt
COc1ccc(Cl)cc1NC(=O)CCNS(=O)(=O)c1cccc2nonc12 | -2 | 8 | 4 | nt | 3
COc1ccc(-c2oc3cc(OC(C)=O)cc(OC(C)=O)c3c(=O)c2OC)cc1 | -2 | nt | nt | nt | nt
CN1CCN(C2Cc3ccccc3Sc3ccc(Cl)cc32)CC1 (configuration not stated) | -4 | nt | 38 | nt | -1
CCn1cc(CCC(=O)O)c(C)n1 | -3 | -4 | -11 | 0 | 10
N#CCCN(C(=O)CCl)c1cccc(Cl)c1 | 6 | 9 | -7 | 0 | 87*
Cc1ccccc1/C=N/Nc1nc2ccccc2[nH]1 | -5 | -11 | 13 | -1 | -2
C=CCNC(=O)COC(=O)c1c2c(nc3ccccc13)CCC2 | 1 | 33 | 15 | nt | 8
COc1ccc(OC)c(N2C(=O)[C@@H]3C(c4ccccc4Cl)=NO[C@@H]3C2=O)c1 | 12 | 17 | -12 | 0 | 37*
CCc1nnc(NC(=O)CSc2nc3cccnc3n2Cc2ccccc2)s1 | -1 | -5 | 4 | 0 | 36*
COc1ccc(S(=O)(=O)/N=C2/C=CC(=O)C(C)=C2C)cc1 | 52* | -18 | -7 | 2 | -1
COc1cc(/C=C2\CCc3c2nc2ccccc2c3C(=O)O)cc(OC)c1OC | 11 | 54* | 2 | nt | 35*
CC(C)CC(=O)Nc1ccc2oc(-c3cccnc3)nc2c1 | -8 | 53* | -7 | -10 | -3
N#C/C(C(=O)Nc1ccc(Cl)cc1)=C(/S)Nc1ccccc1 | 10 | 9 | 18 | nt | 52*
Cc1cc(C)c2oc(C(=O)N3CCN(Cc4ccccc4)CC3)cc(=O)c2c1 | 3 | 16 | 7 | nt | 4
SMILES | HKDC1 inh | SUMO HTRF inh | Apaf-1 inh | DTT redox prof | GSTO1 inh
CC(=O)CCc1ccc(OCC(O)CNC2CCCc3ccccc32)cc1 (configuration not stated) | 2 | -6 | 65* | 0 | -7
COc1cccc(NC(=O)CSc2ccc(-c3ccco3)nn2)c1 | 11 | 5 | -5 | nt | 0
Cc1cccc(NC(=O)CSc2nc(=O)n(CCN3CCOCC3)c3c2CCCC3)c1C | 2 | nt | 1 | nt | 11
O=C(O)c1ccc(CS(=O)(=O)c2c(Cl)cccc2Cl)o1 | -4 | 22 | 3 | nt | 14
O=S(=O)(c1cnc(Cl)c(Br)c1)N1CCc2ccccc21 | -1 | 17 | 0 | nt | 45*
CCCc1ccc(OCc2ccc(C(=O)O)o2)c(OC)c1 | -1 | 0 | 2 | 3 | -1
O=C(NCCCN1CCOCC1)c1cc(-c2ccccc2)nc2ccccc12 | -6 | nt | -3 | nt | 0
COC(=O)c1c(NC(=O)COc2ccc(Cl)cc2)sc2c1CC(C)(C)NC2(C)C | -4 | -2 | 61* | nt | 5
CC(C)(CC(=O)O)CC(=O)NCc1c(Cl)cccc1Sc1ccc(Cl)cc1 | 2 | 0 | -7 | nt | 37*
CCOC(=O)[C@@H]1CSCCS(=O)(=O)N1 | -6 | nt | nt | nt | nt
CCOC(=O)C1CCCN(C(=O)c2cc(S(=O)(=O)N3CCCCCC3)ccc2OC)C1 (configuration not stated) | 2 | nt | 49* | nt | nt
Cc1ccc(N=C2C(=O)Nc3ccccc32)cc1 | -6 | -1 | 5 | nt | 1
Cc1c(C(=O)OCC(=O)Nc2ccc(C(=O)N(C)C)cc2)oc2ccccc12 | -4 | 18 | 9 | nt | 2
O=C(NCc1ccccc1)NC12CC3CC(CC(C3)C1)C2 | 7 | 0 | 1 | nt | 35*
CC(=O)Oc1cc(O)c2c(=O)c(OC(C)=O)c(-c3ccc(OC(C)=O)c(OC(C)=O)c3)oc2c1 | 5 | nt | -1 | nt | 60*
O=C(Nc1cccc(S(=O)(=O)NC2=NCCCCC2)c1)c1cc(-c2ccco2)nc2ccccc12 | 3 | 81* | 10 | nt | 18
Cc1ccc(-n2cccc2/C=C2\C(=N)N3N=C(c4ccco4)SC3=NC2=O)cc1 | 14 | 64* | 10 | 0 | -31
CCOC(=O)c1csc(NC(=O)CSc2nnnn2-c2ccc(OC)cc2)n1 | -4 | 11 | 3 | -3 | 2
Cc1cc(/C=C\c2ccc3cc(N(C)C)ccc3[n+]2C)c(C)n1-c1ccccc1 | 37* | nt | 43* | nt | -54
NC(=S)N=Nc1c(O)[nH]c2c(Br)cc(Br)cc12 | 15 | 11 | 20 | 0 | 39*
Cc1ccccc1NC(=O)CSc1ccc(-c2ccco2)nn1 | -3 | 23 | 0 | 0 | 17
CCCCn1c(N)c(N(CC(C)C)C(=O)CSC(C)C(=O)Nc2cc(C)on2)c(=O)[nH]c1=O (configuration not stated) | -3 | nt | 2 | nt | 0
CCCCCCCCCCCCCCCC[N+](C)(C)CC | 4 | nt | 87* | nt | 6
COc1ccc(C(=O)NC(C)CCc2ccccc2)c(O)c1 (configuration not stated) | -1 | -6 | 8 | nt | nt
CCC(CO)Oc1cc(NCc2ccccc2)c2ncn(C(C)C)c2c1 (configuration not stated) | 16 | nt | 33 | nt | nt
Cc1ccc2c(c1)Oc1ccc(NC(=O)CCl)cc1C(=O)N2 | 27 | 10 | -2 | 5 | 92*
Cc1ccccc1C(=O)N1CCC(C(=O)N(C)CCOc2ccccc2)CC1 | -8 | 0 | 27 | nt | 2
